pEC50, pKi: −log10 of the molar value. The source made the active and inactive calls.
Legend:
[1] = molecular target: T1, Mu-type opioid receptor (Homo sapiens, UniProt P35372)
[2] = molecular target: T1, Mu-type opioid receptor; assay: Potency index, ratio of test compounds intrinsic activity to DADLE intrinsic activity for agonist activity at Rluc-tagged MOR receptor (unknown origin) expressed in human […] cells co-expressing RGFP-fused to Gbeta1; type: cell-based
Procedure, shortened: (§1)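 Enriched plasma membranes (3 µg protein) from SH-SY5Y cells stably co-expressing MOR-RLuc and Gβ1-RGFP, in DPBS. Membranes prepared by Dounce homogenisation in sucrose buffer and differential centrifugation. Coelenterazine 5 µM final; ligands in PBS-BSA 0.01% incubated 5 min at room temperature. Read-out is BRET ratio (510/460 nm). […] At least 5 experiments in duplicate.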

[3] = molecular target: T1, Mu-type opioid receptor; assay: Bias factor, change in deltalog(Tau/KA) for agonist activity at Rluc-tagged MOR receptor (unknown origin) expressed in human […] cells co-expressing RGFP-fused to Gbeta1 assessed as increase in MOR/G beta1 protein interaction incubated for 5 mins in presence of coelenterazine by BRET assay to deltalog(Tau/KA) for agonist activity at Rluc-tagged MOR receptor (unknown origin) expressed in human […] cells co-expressing RGFP-fused to MOR/beta-arrestin-2 assessed as increase in beta-arrestin-2 protein interaction incubated for 5 mins in presence of coelenterazine by BRET assay; type: cell-based
[4] = molecular target: T1, Mu-type opioid receptor; assay: Potency index, ratio of test compounds EC50 to DADLE EC50 for agonist activity at Rluc-tagged MOR receptor (unknown origin) expressed in human […] cells co-expressing RGFP-fused to beta-arrestin-2; type: cell-based
Procedure, shortened: (§2)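 Whole SH-SY5Y cells stably co-expressing MOR-RLuc and β-arrestin 2-RGFP, plated 24 h before at 100,000 cells/well, in PBS with 0.5 mM MgCl2 and 0.9 mM CaCl2. Coelenterazine 5 µM final, added 15 min before reading; ligands incubated 5 min at room temperature. Read-out is BRET ratio (510/460 nm).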

[5] = molecular target: T2, Delta-type opioid receptor (Homo sapiens, UniProt P41143); assay: Agonist activity at Rluc-tagged DOR receptor (unknown origin) expressed in human […] cells co-expressing RGFP-fused to Gbeta1 assessed as increase in DOR/G beta1 protein interaction incubated for 5 mins in presence of coelenterazine by BRET assay; type: cell-based
T2 sequence (P41143 whole entry, the tested form may be a part): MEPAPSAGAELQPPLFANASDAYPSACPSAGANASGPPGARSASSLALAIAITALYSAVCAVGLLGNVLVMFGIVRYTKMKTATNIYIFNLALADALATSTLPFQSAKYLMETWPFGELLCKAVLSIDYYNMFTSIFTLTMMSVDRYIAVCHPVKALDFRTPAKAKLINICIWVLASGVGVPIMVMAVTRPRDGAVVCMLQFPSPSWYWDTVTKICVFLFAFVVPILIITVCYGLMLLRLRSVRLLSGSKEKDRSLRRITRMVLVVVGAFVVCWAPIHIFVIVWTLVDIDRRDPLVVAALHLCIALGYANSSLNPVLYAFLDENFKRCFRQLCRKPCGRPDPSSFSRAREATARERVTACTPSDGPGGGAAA

[6] = molecular target: T1, Mu-type opioid receptor; remark: listed apart in the source
[7] = molecular target: T2, Delta-type opioid receptor; assay: Agonist activity at Rluc-tagged DOR receptor (unknown origin) expressed in human […] cells co-expressing RGFP-fused to beta-arrestin-2 assessed as increase in DOR/beta-arrestin-2 protein interaction incubated for 5 mins in presence of coelenterazine by BRET assay; type: cell-based
[8] = molecular target: T1, Mu-type opioid receptor; assay: Potency index, ratio of test compounds pEC50 to DADLE pEC50 for agonist activity at Rluc-tagged MOR receptor (unknown origin) expressed in human […] cells co-expressing RGFP-fused to Gbeta1; type: cell-based
[9] = molecular target: T1, Mu-type opioid receptor; assay: Potency index, ratio of test compounds pEC50 to DADLE pEC50 for agonist activity at Rluc-tagged MOR receptor (unknown origin) expressed in human […] cells co-expressing RGFP-fused to beta-arrestin-2; type: cell-based
[10] = molecular target: T1, Mu-type opioid receptor; assay: Potency index, ratio of test compounds EC50 to DADLE EC50 for agonist activity at Rluc-tagged MOR receptor (unknown origin) expressed in human […] cells co-expressing RGFP-fused to Gbeta1; type: cell-based
Procedure, shortened: as §1

[11] = molecular target: T1, Mu-type opioid receptor; assay: Potency index, ratio of test compounds intrinsic activity to DADLE intrinsic activity for agonist activity at Rluc-tagged MOR receptor (unknown origin) expressed in human […] cells co-expressing RGFP-fused to beta-arrestin-2; type: cell-based
Procedure, shortened: as §2

[12] = molecular target: Delta-type opioid receptor (Rattus norvegicus, UniProt P33533); assay: Displacement of [3H]DPDPE from DOR in rat brain membranes incubated for 45 mins by liquid scintillation counting; type: cell membranes
Sequence of Delta-type opioid receptor (Rattus norvegicus, UniProt P33533) (P33533 whole entry): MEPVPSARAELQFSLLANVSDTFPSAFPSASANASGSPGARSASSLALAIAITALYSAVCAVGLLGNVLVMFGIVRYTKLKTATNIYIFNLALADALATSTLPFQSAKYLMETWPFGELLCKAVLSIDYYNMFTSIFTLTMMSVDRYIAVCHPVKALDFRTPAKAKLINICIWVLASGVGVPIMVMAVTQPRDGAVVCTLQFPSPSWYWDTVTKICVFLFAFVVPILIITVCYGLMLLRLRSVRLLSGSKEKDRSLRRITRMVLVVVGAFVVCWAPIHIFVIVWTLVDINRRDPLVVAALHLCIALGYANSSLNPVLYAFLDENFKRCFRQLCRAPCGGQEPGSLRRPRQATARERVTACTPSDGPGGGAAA
Procedure, shortened: (§3)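 Rat brain membranes in 50 mM Tris-HCl pH 7.4, incubated 45 min at 35 °C. MOR: 0.4 mg/mL protein with 1 nM [3H]-DAMGO. DOR: 0.5 mg/mL protein with 2 nM [3H]-DPDPE. Filtered and counted by liquid scintillation. Ki from nonlinear regression of a logistic fit. Three experiments in duplicate.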

[13] = Selectivity ratio of Ki for KOR in guinea pig brain membranes to Ki for MOR in rat brain membranes; type: cell membranes
[14] = Toxicity in Swiss CB1 mouse assessed as sedation at 0.5 to 3.0 mg/kg, ip after 30 to 180 mins; type: organism-based; details: in vivo
[15] = molecular target: Kappa-type opioid receptor (Cavia porcellus, UniProt P41144); assay: Displacement of [3H]-U69,593 from KOR in guinea pig brain membranes incubated for 30 mins by liquid scintillation counting; type: cell membranes
Sequence of Kappa-type opioid receptor (P41144 whole entry): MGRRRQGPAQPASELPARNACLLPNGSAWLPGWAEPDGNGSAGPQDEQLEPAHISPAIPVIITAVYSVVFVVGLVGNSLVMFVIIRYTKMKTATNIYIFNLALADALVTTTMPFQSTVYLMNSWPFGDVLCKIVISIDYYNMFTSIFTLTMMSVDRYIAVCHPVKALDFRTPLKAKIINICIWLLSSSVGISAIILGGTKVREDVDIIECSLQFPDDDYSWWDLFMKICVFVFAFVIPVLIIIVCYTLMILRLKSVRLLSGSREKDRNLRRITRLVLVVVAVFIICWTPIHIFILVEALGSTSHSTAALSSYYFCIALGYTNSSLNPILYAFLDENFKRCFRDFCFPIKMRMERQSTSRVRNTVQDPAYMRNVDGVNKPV
Procedure, shortened: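 Guinea pig brain membranes (0.5 mg/mL) incubated 30 min at 30 °C with 1 nM [3H]-(+)-U69,593. Filtered and counted by liquid scintillation. Ki from nonlinear regression of a logistic fit. Three experiments in duplicate.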

[16] = test system: Mus musculus; assay: Antinociceptive activity in ip dosed Swiss CB1 mouse after 30 to 180 mins by radiant heat tail-flick method; type: functional
Procedure, shortened: (§4)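 Male Swiss CB1 mice (25-30 g), habituated the day before. Radiant heat tail-flick: infrared source aimed at the lower third of the tail at 25 ± 1 °C. Baseline 3-5 s, mean of three readings 5 min apart; 20 s cutoff. Compounds in saline with DMSO (5%), given i.p. Latencies read at 30-180 min. […] Groups of 6-8 mice.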

[17] = species on record: Rattus norvegicus; assay: Selectivity ratio of Ki for DOR in rat brain membranes to Ki for MOR in rat brain membranes; type: cell membranes
Procedure, shortened: as §3

[18] = molecular target: Mu-type opioid receptor (Rattus norvegicus, UniProt P33535); assay: Displacement of [3H]-DAMGO from MOR in rat brain membranes incubated for 45 mins by liquid scintillation counting; type: cell membranes
Sequence of Mu-type opioid receptor (Rattus norvegicus, UniProt P33535) (P33535 whole entry): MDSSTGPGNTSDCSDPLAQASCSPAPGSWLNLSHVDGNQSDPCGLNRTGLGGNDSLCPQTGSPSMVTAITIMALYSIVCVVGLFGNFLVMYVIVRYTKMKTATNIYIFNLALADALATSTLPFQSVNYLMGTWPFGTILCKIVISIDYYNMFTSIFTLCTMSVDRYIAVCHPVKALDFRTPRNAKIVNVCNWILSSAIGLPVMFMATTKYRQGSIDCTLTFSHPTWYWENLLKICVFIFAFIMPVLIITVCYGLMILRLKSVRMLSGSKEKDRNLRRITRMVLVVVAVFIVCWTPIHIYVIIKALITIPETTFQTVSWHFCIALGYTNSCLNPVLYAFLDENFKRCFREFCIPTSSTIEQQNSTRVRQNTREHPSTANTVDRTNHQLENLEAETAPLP
Procedure, shortened: as §3

[19] = Toxicity in Swiss CB1 mouse assessed as locomotor activity at 0.5 to 3.0 mg/kg, ip after 30 to 180 mins; type: organism-based; details: in vivo
[20] = species on record: Homo sapiens; assay: Selectivity ratio of agonist activity at Rluc-tagged MOR receptor (unknown origin) expressed in human SH-5YSY cells co-expressing RGFP-fused to Gbeta1 assessed as increase in MOR/G beta1 protein interaction incubated for 5 mins in presence of coelenterazine by BRET assay over Agonist activity at Rluc-tagged DOR receptor (unknown origin) expressed in human […] cells co-expressing RGFP-fused to Gbeta1 assessed as increase in DOR/G beta1 protein interaction incubated for 5 mins in presence of coelenterazine by BRET assay; type: cell-based
[21] = Toxicity in Swiss CB1 mouse assessed as sedation at 0.5 to 5.0 mg/kg, ip after 30 to 180 mins; type: organism-based; details: in vivo
[22] = test system: Mus musculus; assay: Antinociceptive activity in ip dosed Swiss CB1 mouse after 60 to 180 mins by radiant heat tail-flick method; type: functional, organism-based
Procedure, shortened: as §4

[23] = Toxicity in Swiss CB1 mouse assessed as locomotor activity at 0.5 to 5.0 mg/kg, ip after 30 to 180 mins; type: organism-based; details: in vivo

T1 sequence (P35372 whole entry, the tested form may be a part): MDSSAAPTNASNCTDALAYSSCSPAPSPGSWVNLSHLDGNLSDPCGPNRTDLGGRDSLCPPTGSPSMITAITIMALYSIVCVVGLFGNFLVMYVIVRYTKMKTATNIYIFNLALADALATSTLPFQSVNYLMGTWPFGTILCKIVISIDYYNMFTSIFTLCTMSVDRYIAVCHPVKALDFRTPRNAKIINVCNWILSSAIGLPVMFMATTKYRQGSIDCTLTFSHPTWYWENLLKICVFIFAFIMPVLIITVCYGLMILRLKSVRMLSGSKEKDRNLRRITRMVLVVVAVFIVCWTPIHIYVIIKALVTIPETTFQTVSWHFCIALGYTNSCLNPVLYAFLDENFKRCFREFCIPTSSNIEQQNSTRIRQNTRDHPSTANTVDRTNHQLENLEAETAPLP

Compound `COC(CN1CC[C@@]2(C)c3cc(O)ccc3C[C@@H]1[C@@H]2C)c1ccccc1` (some centres undefined) has a pEC50 [1] of 6.56, a Ratio [2] of 0.92 and a fold change (FC) [3] of 0.57. The Ratio [4] was 0.2, the pEC50 [5] was 7.02 and the pEC50 [6] was 7.90. It also gave a pEC50 [7] of 5.65, a Ratio [8] of 10 and a Ratio [9] of 5. The Ratio [10] was 0.1 and the Ratio [11] was 0.71.
Compound `CO[C@H](CN1CC[C@@]2(C)c3cc(O)ccc3C[C@@H]1[C@@H]2C)c1ccccc1` has a pEC50 [1] of 6.82, a Ratio [2] of 0.93 and a fold change (FC) [3] of 0.82. The Ratio [4] was 0.11, the pKi [12] was 8.59 and the pEC50 [5] was 7.49. The Ratio Ki [13] was 53, the Activity [14] was “Non-Toxic” and the pKi [15] was 7.58. For the same compound, the pEC50 [6] was 8.33, the pEC50 [7] was 5.73 and the ED50 [16] was 0.6 mg/kg. The Ratio Ki [17] was 5.18, the pKi [18] was 9.30 and the Ratio [8] was 30. It also gave a Ratio [9] of 9, a Ratio [10] of 0.04 and a Ratio [11] of 0.72. The Activity [19] was “Non-Toxic”.
Compound `C[C@H]1[C@H]2Cc3ccc(O)cc3[C@]1(C)CCN2C[C@@H](O)c1ccccc1` has a Ratio [2] of 0.87, a pEC50 [5] of 7.84 and a pEC50 [6] of 8.18. It also gave a Ratio [20] of 0.46 and a Ratio [10] of 0.06.
Work on `CO[C@@H](CN1CC[C@@]2(C)c3cc(O)ccc3C[C@@H]1[C@@H]2C)c1ccccc1` yielded a pKi [12] of 6.82, a Ratio Ki [13] of 19.2 and a pKi [15] of 6.63. For the same compound, the ED50 [16] was 1.8 mg/kg, the Activity [21] was “Non-Toxic” and the Ratio Ki [17] was 12.3. The pKi [18] was 7.91, the Activity [22] was “Active” and the Activity [23] was “Non-Toxic”.
In the case of `C[C@H]1[C@H]2Cc3ccc(O)cc3[C@]1(C)CCN2C[C@H](O)c1ccccc1`, the Ratio [2] was 0.82, the pEC50 [5] was 7.23 and the pEC50 [6] was 7.65. It also gave a Ratio [20] of 0.4 and a Ratio [10] of 0.19.

Source: ChEMBL document CHEMBL4340514, “(2S)-N-2-methoxy-2-phenylethyl-6,7-benzomorphan compound (2S-LP2): Discovery of a biased mu/delta opioid receptor agonist” (Eur J Med Chem, 2019)
